Laboratory results: ChEMBL document CHEMBL1125535, “Benzothiazole hydroxy ureas as inhibitors of 5-lipoxygenase: use of the hydroxyurea moiety as a replacement for hydroxamic acid” (J Med Chem, 1992)

Legend:
[1] = target: T1, Polyunsaturated fatty acid 5-lipoxygenase (Homo sapiens, UniProt P09917); experiment: In vitro inhibition of ionophore stimulated LTB4 release from human peripheral blood leukocytes.; assay type: functional
T1 sequence (P09917 whole entry): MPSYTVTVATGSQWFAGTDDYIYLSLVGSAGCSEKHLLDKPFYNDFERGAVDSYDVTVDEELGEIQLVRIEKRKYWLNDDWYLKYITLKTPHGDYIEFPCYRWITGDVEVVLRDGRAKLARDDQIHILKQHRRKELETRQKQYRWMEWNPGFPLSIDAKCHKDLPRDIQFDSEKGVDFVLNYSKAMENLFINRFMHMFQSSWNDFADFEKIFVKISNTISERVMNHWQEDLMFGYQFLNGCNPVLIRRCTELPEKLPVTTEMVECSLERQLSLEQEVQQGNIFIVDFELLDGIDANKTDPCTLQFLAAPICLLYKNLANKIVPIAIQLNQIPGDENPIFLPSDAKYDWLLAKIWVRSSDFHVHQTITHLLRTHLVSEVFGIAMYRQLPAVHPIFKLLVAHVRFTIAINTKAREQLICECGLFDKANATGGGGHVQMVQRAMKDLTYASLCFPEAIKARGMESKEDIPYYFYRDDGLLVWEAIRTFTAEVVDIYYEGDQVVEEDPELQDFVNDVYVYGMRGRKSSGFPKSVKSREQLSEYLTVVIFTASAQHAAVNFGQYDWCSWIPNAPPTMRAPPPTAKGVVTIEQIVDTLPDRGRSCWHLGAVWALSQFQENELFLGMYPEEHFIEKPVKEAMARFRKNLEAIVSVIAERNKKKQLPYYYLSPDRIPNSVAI
Method in brief: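 Leukocytes from pooled human venous blood were isolated by plasmagel sedimentation and erythrocyte lysis, then set to 1×10^6 cells/mL in modified Eagle MEM. Cells were preincubated 5 min at 37 °C with DMSO vehicle or compound, then stimulated 5 min at 37 °C with A23187 (5 µL of 0.1 mM). Reaction stopped on ice with cold Ca-free PBS; supernatant LTB4 measured by [3H]RIA.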

Mus musculus [2] = experiment: In vivo 5-Lipoxygenase inhibitory activity by using mouse zymosan peritonitis model; inactive; assay type: functional, organism-based
Method in brief: (§1)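 CD-1 mice (18–25 g) received compound orally in 0.5% methyl cellulose, then 3 mg zymosan-A in 0.5 mL 0.9% saline ip 1 h later. Samples were held on ice ≥30 min and spun at 28000g for 15 min at 4 °C. Supernatants were dried under nitrogen and stored at −70 °C. LTC4 measured by [3H]RIA on a 1:20 dilution.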

[3] = target: T1, Polyunsaturated fatty acid 5-lipoxygenase; experiment: In vitro effective concentration required to inhibit ionophore stimulated-human peripheral blood leukocytes; inactive; assay type: functional
Mus musculus [4] = experiment: In vivo 5-Lipoxygenase inhibitory activity by using mouse zymosan peritonitis model; assay type: functional, organism-based; method in brief: as §1

SMILES | EC50 [1] | EC50 (Mus musculus [2]) | EC50 [3] | EC50 (Mus musculus [4])
CC(C)c1ccc2nc(SCCNC(=O)N(C)O)sc2c1 | 160 nM | Not Active | – | –
O=C(NO)NCCSc1nc2cc(Cl)ccc2s1 | 24500 nM | Not Active | – | –
CNC(=O)NCCSc1nc2ccccc2s1 | – | Not Active | Not Active | –
CNC(=O)CCSc1nc2ccccc2s1 | – | – | Not Active | –
CCOc1ccc2nc(SCCNC(=O)N(O)C(C)C)sc2c1 | 390 nM | Not Active | – | –
CON(C)C(=O)NCCSc1nc2ccccc2s1 | – | Not Active | Not Active | –
CONC(=O)NCCSc1nc2ccccc2s1 | – | Not Active | Not Active | –
CN(O)C(=O)NCSc1nc2ccccc2s1 | 1070 nM | – | – | 65.9 mg/kg
CN(O)C(=O)NCCSc1nc2cccc(Cl)c2s1 | 530 nM | Not Active | – | –
CC(C)N(O)C(=O)NCCSc1nc2ccccc2s1 | 130 nM | Not Active | – | –
O=C(NO)NCCSc1nc2ccccc2s1 | 5200 nM | Not Active | – | –
CN(O)C(=O)NCCSc1nc2cc(C(F)(F)F)ccc2s1 | 3200 nM | Not Active | – | –
NC1=NN(c2cccc(C(F)(F)F)c2)CC1 [BW-755C] | – | – | – | 8.5 mg/kg
CC(c1cc2ccccc2s1)N(O)C(N)=O (stereo not drawn) [ZILEUTON] | – | – | – | 1.6 mg/kg

Continued, values first:

EC50 [1] | EC50 (Mus musculus [2]) | EC50 [3] | EC50 (Mus musculus [4]) | SMILES
39 nM | – | – | – | CN(O)C(=O)CCSc1nc2ccccc2s1
70 nM | – | – | – | CN(O)C(=O)CSc1nc2ccccc2s1
70 nM | Not Active | – | – | CC(C)N(O)C(=O)NCCCSc1nc2ccccc2s1
130 nM | – | – | – | CN(O)C(=O)/C=C/Sc1nc2ccccc2s1
70 nM | Not Active | – | – | CC(C)N(O)C(=O)NCCSc1nc2cc(Cl)ccc2s1
20 nM | – | – | – | CN(O)C(=O)CCSc1nc2cc(Cl)ccc2s1
20 nM | – | – | 23.1 mg/kg | CN(O)C(=O)NCCSc1nc2cc(Cl)ccc2s1
90 nM | – | – | 41 mg/kg | CN(O)C(=O)NCCSc1nc2ccccc2s1
110 nM | Not Active | – | – | CCOc1ccc2nc(SCCNC(=O)N(C)O)sc2c1
45 nM | – | – | 23 mg/kg | CN(O)C(=O)NCCCSc1nc2ccccc2s1
70 nM | – | – | 44.5 mg/kg | COc1ccc(-n2nc(CCC(=O)N(C)O)cc2-c2ccc(Cl)cc2)cc1 [TEPOXALIN]
